Measured values pooled from the literature.
Protocols differ between the studies behind these lines.
Target: Serine/threonine-protein kinase 33 (STK33, Homo sapiens, UniProt Q9BYT3)

Compound | assay | conditions | remaining binding
C[C@@H](c1cccc(C#N)c1)n1cc(Cl)cc(C(N)=O)c1=N | cell-free assay, competition with immobilised ligand | 1 µM | 100%
O=C(c1ccc(Nc2ncc(Cl)c(-c3cc4ccccc4s3)n2)cc1)N1CCC(N2CCCC2)CC1 | binding, competition with immobilised ligand | 1 µM | 38%
CNC(=O)c1ccc(Nc2ncc(C(F)(F)F)c(NCc3nccnc3N(C)S(C)(=O)=O)n2)cc1 | cell-free assay, competition with immobilised ligand | 0.1 µM | 68%
CN(C)c1ncc(F)c(-c2cnn3ncccc23)n1 | binding | 1 µM | 100%
COc1cnc(Nc2cccc(S(N)(=O)=O)c2)nc1N1CCN(c2ccccc2)CC1 | binding, competition with immobilised ligand | 1 µM | 100%
N[C@H]1CCN(c2nccc(-c3cnn4ncccc34)n2)C1 | binding | 1 µM | 0%
O=C(Nc1c[nH]nc1C(=O)NC1CCNCC1)c1cc(F)cc(F)c1 | binding, competition with immobilised ligand | 1 µM | 100%
CCCCN(CCCC)C(=O)CN1C[C@@H](c2cc(OC)c3c(c2)OCO3)[C@H](C(=O)O)[C@H]1CC(C)(C)CCC | cell-free assay, competition with immobilised ligand | 1 µM | 100%
O=C(c1ccc(Nc2ncc(Cl)c(-c3ccc(Cl)s3)n2)cc1)N1CCC(N2CCCC2)CC1 | binding, competition with immobilised ligand | 1 µM | 56%
CN(c1nccc(-c2cnn3ncccc23)n1)C1CC1 | binding | 1 µM | 100%
CO[C@@H](C)c1c(Nc2ccc([C@H](N(C)C(=O)C3CCS(=O)(=O)CC3)C(F)(F)F)cc2)cnc2cc(Cl)nn12 | cell-free assay, competition with immobilised ligand | 1 µM | 51%
c1cncc(-c2cccc(Nc3nccc(NC4CCCCC4)n3)c2)c1 | binding, competition with immobilised ligand | 10 µM | 44%
Nc1ncc2c(n1)-c1c([nH]c3ccc(C#CC4CC4)cc13)CCCC2 | binding, competition with immobilised ligand | 1 µM | 100%
CC(=O)C1=C(C)N(c2cccc(C(F)(F)F)c2)C(=O)N[C@@H]1c1ccc(C#N)nc1 | cell-free assay, competition with immobilised ligand | 1 µM | 91.6%
C[C@H]1CCN(c2nccc(-c3cnn4ncccc34)n2)C1 | binding | 1 µM | 100%
Cc1cnc(Nc2ccc(C(=O)N3CCC(N4CCCC4)CC3)cc2)nc1-c1cc2ccccc2s1 | binding, competition with immobilised ligand | 1 µM | 60%
CN(CCCC(F)(F)F)c1nccc(-c2cnn3ncccc23)n1 | binding | 1 µM | 100%
O=C(O)c1cc(-c2ccc(C3CCNCC3)cc2)c2ccc(-c3ccc(C(F)(F)F)cc3)cc2c1 | cell-free assay, competition with immobilised ligand | 1 µM | 100%
CC1CCCN1c1nccc(-c2cnn3ncccc23)n1 (stereo not shown) | binding | 1 µM | 100%
CCN1CCN(Cc2ccc(C(=O)Nc3ccc(C)c(Oc4ccc5c(c4)CC(=O)N5)c3)cc2C(F)(F)F)CC1 | binding, competition with immobilised ligand | 1 µM | 100%
CN(c1ccnc(CNc2nc(Nc3ccc4c(c3)CC(=O)N4)ncc2C(F)(F)F)n1)S(C)(=O)=O | cell-free assay, competition with immobilised ligand | 1 µM | 15%
c1cnn2ncc(-c3ccnc(N4CCC45COC5)n3)c2c1 | binding | 1 µM | 100%
